High-throughput results (PubChem BioAssay)
MITF act = activators of MITF-driven TRPM1 promoter reporter, primary screen, cell-based, SK-MEL-5, luciferase, single point; 0.75% of 300,000 active; AID 588334, 2011; SK-MEL-5 TRPM1-promoter luciferase, 24 h; % of positive control, neutral wells = 0; activation, % at 12.5 µM;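 active = mean activation of at least 80% with every replicate also reaching 80%; inconclusive = mean reaches 80% but some replicate falls short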;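 also: 0% = neutral control wells and 100% = parthenolide positive control wells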
Wnt act = Wnt/beta-catenin pathway activators, primary screen, cell-based, plate reader, single point. Wnt/beta-catenin reporter cell assay, activator. activation, % at 9.35 µM. 1.2% of 300,000 active. AID 743398, 2014; in the data active = activation above about 30%, passing the limit was not always enough; inconclusive = no clear call, values can overlap the other calls;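 also: 0% = neutral control wells and 100% = positive control wells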
PGC1a acetyl inh = inhibitors of PGC1a acetylation signal, primary screen, cell-based, U2OS, AlphaScreen, inhibitor mode | inhibition, % at 15.6 µM | AlphaScreen anti-acetyl-lysine; with virally co-expressed GCN5 acetyltransferase | 0.17% of 350,000 active;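 active = every replicate shows inhibition of at least 40%; inconclusive = mean inhibition at least 40% but some replicate below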;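 also: 0% = neutral control wells and 100% = positive control wells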
Cneo AK release = Cryptococcus neoformans cell lysis inducers, primary screen, AK release luminescence, single concentration; C. neoformans lysis, adenylate kinase release luminescence, 4 h; normalised: neutral wells 0, clomiphene wells 100; 0.2% of 360,000 active; lysis activity, % at 15 µM;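 active = mean lysis activity across replicates of at least 80%, whatever share of replicates individually reach that level; inactive = mean lysis activity below 80%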
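Assay system: Cryptococcus neoformans yeast cells / Dosing: single-point compound dose / Timing: 4 h at 37 °C static, read 1 h later / Measured by: luminescence of released adenylate kinase using an AK detection reagent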
* hit, by the source's call; ? = inconclusive; / = no result given; ! = not confirmed by another sample. Shown are actives, neighbours in structure and some others; about 1.5% of the full set was active somewhere.

SMILES	MITF act	Wnt act	PGC1a acetyl inh	Cneo AK release
C#CCOC(=O)CCCC(=O)Nc1ccccc1OC	1	50*	0	-11
COc1ccc2nc(NC(=O)CCNC(=O)c3ccco3)sc2c1	110*	42*	/	-2
O=C(C=Cc1ccco1)c1ccc2ccccc2c1	58	61*	0	/
CC(C)NC(=O)N(C)C[C@H]1Oc2c(NS(=O)(=O)c3cccs3)cccc2C(=O)N([C@@H](C)CO)C[C@H]1C	/	/	-5	/
COc1ccccc1S(=O)(=O)N[C@@H]1CC[C@@H](CC(=O)N2CCOCC2)O[C@H]1CO	/	/	1	-2
CCCNC(=O)[C@H]1[C@H](CO)[C@H]2Cn3c(cccc3=O)[C@@H]1N2S(=O)(=O)c1ccccc1F	/	/	/	0
CC(=O)Nc1nc(-c2ccc(-c3ccccc3)cc2)cs1	/	40*	-17	-22
CN1CCN(c2ccc(NC(=O)c3ccccc3Br)cc2)CC1	64	/	-9	2
O=C(c1cc(-c2ccc(Cl)cc2)on1)N1CCCCCC1	64	-5	/	-2
COc1cccc(C(=O)NCC2CCN(C(=O)C(=O)c3cc4ccccc4o3)CC2)c1	/	-4	/	/
CCN(CC)c1ccc(-c2nc3cnccc3n2C)cc1	85*	/	2	1
COc1ccc(-c2coc3cc(O[C@@H]4O[C@H](CO)[C@@H](O)[C@H](O)[C@H]4O)c(OC)cc3c2=O)cc1	46	25	-2	0
c1ccc(CCc2nc3ccccc3[nH]2)cc1	69	42*	13	-1
C[C@H](CO)N1C[C@H](C)[C@@H](CN(C)C(=O)NC2CCCC2)Oc2ncc(C#CC3CCCCC3)cc2C1=O	/	/	0	67
COc1ccc2c(-c3cc4ccc(OCc5ccc(F)cc5)cc4oc3=O)cc(=O)oc2c1	-26	/	/	/
Cn1ncc2c(Nc3ccc(Cl)c(Cl)c3)ncnc21	54	5	-9	-1
CCOc1cc(/C=N/NC(=O)N/N=C/c2ccc(O)c(OCC)c2)ccc1O	/	49*	/	/
COc1cc(/C=N/NC(=O)c2cccs2)ccc1O	4	4	-3	-3
O=C(Nc1ccccc1N1CCCC1)c1ccc(N2CCCC2=O)cc1	14	6	-5	0
C[C@H]1CN([C@@H](C)CO)C(=O)c2cc(-c3ccc(C#N)cc3)cnc2O[C@H]1CN(C)C(=O)Nc1ccc(F)cc1	/	/	-5	-1
CO[C@H]1CN(C)C(=O)c2cc(NC(=O)C3CCOCC3)ccc2OC[C@@H](C)NC[C@H]1C	/	/	6	107*
COc1ccccc1NC(=O)C(=O)Nc1ccccn1	47	36*	5	-2
O=C(Nc1ccccc1)c1ccc(-c2ccccc2)s1	85*	5	/	/
N/C(=N\OC(=O)c1ccc(Cl)cc1[N+](=O)[O-])c1cccnc1	/	37*	/	/
CCOC(=O)c1c(NC(=O)Nc2ccccc2)sc(C)c1C	6	/	-3	0
SMILES	MITF act	Wnt act	PGC1a acetyl inh	Cneo AK release
Fc1cccc(CN2C[C@@H]3N[C@H](C2)C3c2ccc(-c3ccccc3)cc2)c1 (some centres not stated)	/	/	97*!	/
CN(C)c1ccc(C(=O)/C=C/c2ccco2)cc1	52	/	/	/
O=C(CCS(=O)(=O)c1ccccc1)NC12CC3CC(CC(C3)C1)C2	97*	0	-4	-4
O=C(Nc1cccc(O)c1)c1noc2c1CCCCC2	-32	7	5	/
CCOc1ccc2nc(SCC#N)c(C#N)cc2c1	-6	82*	-10	1
COc1ccccc1NC(=O)NCc1ccco1	7	0	2	/
CC(=O)N(c1cccc(C)c1)C1SC(=O)N(c2ccccc2)C1=O (configuration not stated)	-8	-1	-6	1
Cc1cc(NC(=O)CSc2ccccn2)cc(NC(=O)CSc2ccccn2)c1	8	-1	-12	0
O=C(/C=C/Nc1ccc(Br)cc1F)c1ccccc1	-26	-9	/	/
C[C@@H]1CN([C@H](C)CO)C(=O)Cc2cc(NS(=O)(=O)c3ccc(F)cc3)ccc2O[C@H]1CN(C)S(=O)(=O)c1ccc(F)cc1	/	/	-9	3
CCCC(=O)Nc1ccc2c(c1)OC[C@@H](C)N(C(=O)CC1CC1)C[C@H](C)[C@H](OC)CN(C)C2=O	/	/	-2	-2
O=C1Nc2ccccc2/C1=C/c1cnc(-c2ccccc2)[nH]1	/	41*	3	1
CC(C)NC(=O)Nc1ccc2c(c1)C(=O)N([C@@H](C)CO)C[C@@H](C)[C@H](CN(C)C(=O)Cc1ccccc1)OCCCC[C@@H](C)O2	/	/	-1	95*
CCC(=O)N1[C@H](CO)[C@H](c2ccccc2)C12CN(C(=O)NC1CCCC1)C2	/	/	13	/
CCN(C[C@H]1[C@H](c2ccc(C3=CCCC3)cc2)[C@H](CO)N1C(C)=O)C(C)=O	/	/	-3	0
CCN1CCN(c2ccc(NC(=O)c3ccc4c(c3)OCO4)cc2)CC1	35	47*	5	-3
CN(CC(=O)Nc1cccc(F)c1)C(=O)c1cn2ccccc2n1	-5	-6	6	-1
COc1ccc(NC(=O)N(C)C[C@H]2Oc3c(NC(=O)NC(C)C)cccc3C(=O)N([C@@H](C)CO)C[C@@H]2C)cc1	/	/	-3	-2
CC(C(=O)N1CCOCC1)N1C(=O)c2cccc3cccc(c23)C1=O (configuration not stated)	-10	33*	/	/
C[C@@H]1CN([C@@H](C)CO)C(=O)c2cc(-c3ccc(C#N)cc3)cnc2O[C@@H]1CN(C)C(=O)Nc1ccc(F)cc1	/	/	7	92*
S=C(NCCCc1ccccc1)Nc1ccc(Cl)cc1	14	/	/	/
O=C(c1ccc2oc(CCCc3ccccc3)nc2c1)N1CCCC1	64	35*	-4	-13
C[C@@H]1CCCCO[C@@H](CN(C)C)[C@@H](C)CN([C@H](C)CO)C(=O)c2cc(NC(=O)Nc3cccc4ccccc34)ccc2O1	/	/	0	1
COc1cccc(NC(=O)COC(=O)c2sccc2C)c1	108*	7	-3	4
C[C@@H]1CN([C@H](C)CO)C(=O)c2cc(C3=CCCCC3)cnc2O[C@@H]1CN(C)Cc1ccccn1	/	/	6	-2
